Columns and labels:
[1] = melting temperature; fluorescence melt of hairpins on a sequencing array, two-state fit, raised by 9.35 °C to match UV melts; conditions: sodium 0.088 M
Summary of the method: (§1)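 Bootstrapped two-state fits yielded melting temperature and folding enthalpy for library hairpins. Cy3 fluorescence, with annealed Cy3 and quencher oligos, was imaged on a sequenced MiSeq flow cell in 50 mM Na-HEPES pH 8.0, 25 mM NaCl in 2.5 °C steps up to 60 °C, and normalised to pre-quench Cy3 and to control constructs. Four replicates were combined by inverse variance, and fitted temperatures were raised by 9.35 °C to match UV melts.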

[2] = folding enthalpy; higher = less favourable; fluorescence melt of hairpins on a sequencing array, two-state fit; conditions: sodium 0.088 M
Summary of the method: as §1

GTAGGACGAAAGTCATAC (((.(((....))).)))
Tm [1]: 52.5 °C | folding enthalpy [2]: -28.1 kcal/mol

GATCCAAACTTGGATC ((((((....))))))
Tm [1]: 53.1 °C | folding enthalpy [2]: -39.4 kcal/mol

GTCTTGCGAAAGCACGAC (((.(((....))).)))
Tm [1]: 52.1 °C | folding enthalpy [2]: -41.5 kcal/mol

GATCTTACCAAGATC ((((((...))))))
Tm [1]: 45.6 °C | folding enthalpy [2]: -33 kcal/mol

GCGCTGCGAAAGCCTCGC (((..((....))..)))
Tm [1]: 47.6 °C | folding enthalpy [2]: -22 kcal/mol

GGAACAGGAAACTGTTTC (.(((((....))))).)
Tm [1]: 44.4 °C | folding enthalpy [2]: -31.7 kcal/mol

GCTGGGGGAAACTCCAGC (((((.(....).)))))
Tm [1]: 58 °C | folding enthalpy [2]: -37.6 kcal/mol

GTCATTGCGAAAGCAGAC (((..(((....))))))
Tm [1]: 33 °C | folding enthalpy [2]: -14.5 kcal/mol

GACGACGGAAACGCCGTC ((((.((....)).))))
Tm [1]: 56.4 °C | folding enthalpy [2]: -31.4 kcal/mol

GGTGCGCCGAAAGGCACC (((..(((....))))))
Tm [1]: 51.6 °C | folding enthalpy [2]: -13.2 kcal/mol

GCCATGGCGAAAGCCGGC (((..(((....))))))
Tm [1]: 62 °C | folding enthalpy [2]: -16.2 kcal/mol

GCCTCGCCGAAAGGCGGC (((..(((....))))))
Tm [1]: 55.4 °C | folding enthalpy [2]: -5.04 kcal/mol

GCTATTGGAAACAGTAGC ((((.((....)).))))
Tm [1]: 42.9 °C | folding enthalpy [2]: -30 kcal/mol

GACCACGAAAGTGCAGTC ((((((....)))..)))
Tm [1]: 36.6 °C | folding enthalpy [2]: -17.5 kcal/mol

GCTACGCGAAAGCACAGC (((..((....))..)))
Tm [1]: 46.5 °C | folding enthalpy [2]: -21.2 kcal/mol

GTACGAGGAAACTCGTGC (.(((((....))))).)
Tm [1]: 52 °C | folding enthalpy [2]: -39.2 kcal/mol

GATCTACACCTAGATC ((((((....))))))
Tm [1]: 42.5 °C | folding enthalpy [2]: -39.5 kcal/mol

GATTTAGGAAACTAAATC (((((((....)))))))
Tm [1]: 48 °C | folding enthalpy [2]: -42.9 kcal/mol

GTTTAACGAAAGTTGAAC (((.(((....))).)))
Tm [1]: 44.7 °C | folding enthalpy [2]: -29.9 kcal/mol

GCAAGGCCGAAAGGCTGC (((..(((....))))))
Tm [1]: 51.6 °C | folding enthalpy [2]: -14.8 kcal/mol

GCGGTCGAAAGACACGC ((((((....))).)))
Tm [1]: 61.8 °C | folding enthalpy [2]: -27.4 kcal/mol

GCTACCGAAAGGTAAGC ((((((....))).)))
Tm [1]: 53.2 °C | folding enthalpy [2]: -35 kcal/mol

GATCCGAAATCGGATC ((((((....))))))
Tm [1]: 54.9 °C | folding enthalpy [2]: -35.4 kcal/mol

GGGGATCCGAAAGGACCC (((..(((....))))))
Tm [1]: 53.9 °C | folding enthalpy [2]: -36.7 kcal/mol

GCAACACCGAAAGGTTGC (((..(((....))))))
Tm [1]: 49.8 °C | folding enthalpy [2]: -22.6 kcal/mol

GCAGGACGAAAGTCTTGC (((.(((....))).)))
Tm [1]: 58.5 °C | folding enthalpy [2]: -41.5 kcal/mol

GATCTACACGTAGATC ((((((....))))))
Tm [1]: 50.5 °C | folding enthalpy [2]: -35.6 kcal/mol

GTGGATGCGAAAGCACAC (((..(((....))))))
Tm [1]: 45.4 °C | folding enthalpy [2]: -17.9 kcal/mol

GACAGTGGAAACACTGTC (((((((....)))))))
Tm [1]: 60.8 °C | folding enthalpy [2]: -39.5 kcal/mol

GGTATACGAAAGTAACC (((.(((....))))))
Tm [1]: 34.9 °C | folding enthalpy [2]: -19.3 kcal/mol

GAGCACGAAAGTGTACTC ((((((....)))..)))
Tm [1]: 37.5 °C | folding enthalpy [2]: -15.4 kcal/mol

GCTAAGGCGAAAGCCAGC (((..(((....))))))
Tm [1]: 48.6 °C | folding enthalpy [2]: -16 kcal/mol

GTAGCCGAAAGGCCTTAC ((((((....)))..)))
Tm [1]: 33.5 °C | folding enthalpy [2]: -9.41 kcal/mol

GGAGAAACGAAAGTTTCC (((..(((....))))))
Tm [1]: 37.7 °C | folding enthalpy [2]: -14.1 kcal/mol

GTCCGTCGAAAGACTGAC (((.(((....))).)))
Tm [1]: 47.8 °C | folding enthalpy [2]: -28.3 kcal/mol

GCGGTGCGAAAGCCTCGC (((..((....))..)))
Tm [1]: 59.1 °C | folding enthalpy [2]: -22.2 kcal/mol

GCAGTTGCGAAAGCATGC (((..(((....))))))
Tm [1]: 42 °C | folding enthalpy [2]: -16.8 kcal/mol

GTCTTAGGAAACTAAGAC (((((((....)))))))
Tm [1]: 53.7 °C | folding enthalpy [2]: -38.4 kcal/mol

GATCCGAAGCCGGATC ((((((....))))))
Tm [1]: 55.4 °C | folding enthalpy [2]: -39.6 kcal/mol

GCTGGCGAAAGCCATAGC ((((((....)))..)))
Tm [1]: 52.3 °C | folding enthalpy [2]: -16.2 kcal/mol

GATCTATGGTTAGATC ((((((....))))))
Tm [1]: 41.5 °C | folding enthalpy [2]: -36 kcal/mol

GCGTCGCGAAAGCGGTGC ((..(((....)))..))
Tm [1]: 58.9 °C | folding enthalpy [2]: -18.1 kcal/mol

GAGCATGCGAAAGCACTC (((..(((....))))))
Tm [1]: 27 °C | folding enthalpy [2]: -8.93 kcal/mol

GTCCTCACGAAAGTGGAC (((..(((....))))))
Tm [1]: 43 °C | folding enthalpy [2]: -17.2 kcal/mol

GGTGTGCGAAAGCAACC (((.(((....))))))
Tm [1]: 52.1 °C | folding enthalpy [2]: -17 kcal/mol

GATCGGGGGCCGATC ((((((...))))))
Tm [1]: 54.9 °C | folding enthalpy [2]: -40.8 kcal/mol

GTCGCCGAAAGGCTGGAC ((((((....)))..)))
Tm [1]: 44 °C | folding enthalpy [2]: -13.1 kcal/mol

GGGTTACGAAAGTACCCC (((.(((....))).)))
Tm [1]: 52.1 °C | folding enthalpy [2]: -22.9 kcal/mol

GCTGTCGAAAGACTCAGC ((((((....)))..)))
Tm [1]: 40.5 °C | folding enthalpy [2]: -18.7 kcal/mol

GCCCGGCGAAAGCCCTGC ((..(((....)))..))
Tm [1]: 30.7 °C | folding enthalpy [2]: -8.41 kcal/mol

GATCTAACCGTAGATC ((((((....))))))
Tm [1]: 38 °C | folding enthalpy [2]: -25.1 kcal/mol

GCGACAAGTCGC ((((....))))
Tm [1]: 58 °C | folding enthalpy [2]: -30 kcal/mol

GCCGTCGAAAGACTTGGC ((((((....)))..)))
Tm [1]: 50.5 °C | folding enthalpy [2]: -17.2 kcal/mol

GCGTGGGGAAACCCACAC (.(((((....))))).)
Tm [1]: 46.9 °C | folding enthalpy [2]: -11.6 kcal/mol

GCATGCGAAAGCATTTGC ((((((....)))..)))
Tm [1]: 42.3 °C | folding enthalpy [2]: -14.4 kcal/mol

GATCTAGCTGTAGATC ((((((....))))))
Tm [1]: 39.9 °C | folding enthalpy [2]: -32.8 kcal/mol

GTGAGTGGAAACATTCGC (.((.((....)).)).)
Tm [1]: 33.4 °C | folding enthalpy [2]: -16.4 kcal/mol

GTTATCCGAAAGGAGAAC (((.(((....))).)))
Tm [1]: 51.1 °C | folding enthalpy [2]: -37.4 kcal/mol

GATCAAGCTTTTGATC ((((((....))))))
Tm [1]: 44.5 °C | folding enthalpy [2]: -34.8 kcal/mol

GGTGCCGAAAGGCTACC ((((((....))).)))
Tm [1]: 57.8 °C | folding enthalpy [2]: -17.2 kcal/mol

GGGGACGAAAGTCCGCCC ((((((....)))..)))
Tm [1]: 52.2 °C | folding enthalpy [2]: -11.5 kcal/mol

GATCTCTGCCGAGATC ((((((....))))))
Tm [1]: 51.3 °C | folding enthalpy [2]: -37.9 kcal/mol

GATCTAAGGATAGATC ((((((....))))))
Tm [1]: 34 °C | folding enthalpy [2]: -21.9 kcal/mol

GATCTGTGGCAGATC ((((((...))))))
Tm [1]: 49.1 °C | folding enthalpy [2]: -30.3 kcal/mol

CCTTGGAAACAAGG (((((....)))))
Tm [1]: 47.2 °C | folding enthalpy [2]: -15.7 kcal/mol

GGACTCGAAAGAGGTTCC ((((((....)))..)))
Tm [1]: 33.8 °C | folding enthalpy [2]: -17.6 kcal/mol

GTCTTCGGAAACAAAGAC (((((.(....).)))))
Tm [1]: 32.3 °C | folding enthalpy [2]: -29.7 kcal/mol

GCACTCGAAAGAGCTGC ((((((....))).)))
Tm [1]: 48.1 °C | folding enthalpy [2]: -28.3 kcal/mol

GCATCTCCGAAAGGATGC (((..(((....))))))
Tm [1]: 46.1 °C | folding enthalpy [2]: -28.6 kcal/mol

GACCCAGGAAACTGGATC ((.((((....)))).))
Tm [1]: 38.8 °C | folding enthalpy [2]: -17.9 kcal/mol

GAGCTTGGAAACAAGTTC ((.((((....)))).))
Tm [1]: 44.1 °C | folding enthalpy [2]: -25.9 kcal/mol

GGGGCATCGAAAGATCCC (((..(((....))))))
Tm [1]: 48.4 °C | folding enthalpy [2]: -21.9 kcal/mol

GCACATGCGAAAGCATGC (((..(((....))))))
Tm [1]: 40.4 °C | folding enthalpy [2]: -7.24 kcal/mol

GATCTTCTAAAAGATC ((((((....))))))
Tm [1]: 42 °C | folding enthalpy [2]: -30.2 kcal/mol

GATCGGTCGGCCGATC ((((((....))))))
Tm [1]: 59.4 °C | folding enthalpy [2]: -45.8 kcal/mol

GAGCAGCGAAAGCTCCTC (((.(((....))).)))
Tm [1]: 37.5 °C | folding enthalpy [2]: -15.2 kcal/mol

TCTGTGAAAACAGA (((((....)))))
Tm [1]: 42.4 °C | folding enthalpy [2]: -17.6 kcal/mol

GATCTCTCCAGAGATC ((((((....))))))
Tm [1]: 56.7 °C | folding enthalpy [2]: -40.2 kcal/mol

GATCCCTCCTGGGATC ((((((....))))))
Tm [1]: 61 °C | folding enthalpy [2]: -37 kcal/mol

GTCTACGAAAGTAAGGAC ((((((....)))..)))
Tm [1]: 31.2 °C | folding enthalpy [2]: -19.5 kcal/mol

GAATTAGGAAACTGATTC ((((.((....)).))))
Tm [1]: 33.7 °C | folding enthalpy [2]: -19.8 kcal/mol

TATCCGAAAGGATA (((((....)))))
Tm [1]: 56.5 °C | folding enthalpy [2]: -16.6 kcal/mol

GATTACGGAAACGTAGTC ((.((((....)))).))
Tm [1]: 38 °C | folding enthalpy [2]: -25 kcal/mol

GTCCCAGGAAACTGGGGC (.(((((....))))).)
Tm [1]: 57.5 °C | folding enthalpy [2]: -40.6 kcal/mol

GATCACCGCTGTGATC ((((((....))))))
Tm [1]: 57 °C | folding enthalpy [2]: -36.3 kcal/mol

GAGGCAGGAAACTGTCTC (((.(((....))).)))
Tm [1]: 50.2 °C | folding enthalpy [2]: -34.1 kcal/mol

GCCCAATCGAAAGATGGC (((..(((....))))))
Tm [1]: 43.3 °C | folding enthalpy [2]: -24.9 kcal/mol

GCGATGCGAAAGCCACGC (((..((....))..)))
Tm [1]: 52.1 °C | folding enthalpy [2]: -21.1 kcal/mol

GCGAATGTCGC ((((...))))
Tm [1]: 46.7 °C | folding enthalpy [2]: -17.6 kcal/mol

GCCCTAGGAAACTAGGGC (((((((....)))))))
Tm [1]: 67.5 °C | folding enthalpy [2]: -31.2 kcal/mol

GGGAACTCGAAAGAGCCC (((..(((....))))))
Tm [1]: 37.8 °C | folding enthalpy [2]: -20.3 kcal/mol

GTCAGTCGAAAGACAGAC (((.(((....))).)))
Tm [1]: 51 °C | folding enthalpy [2]: -39.4 kcal/mol
